Reference: ChEMBL document CHEMBL1240465, “Prenylflavonoids and prenyl/alkyl-phloroacetophenones: synthesis and antitumour biological evaluation” (Eur J Med Chem, 2010)
pIC50: −log10 of the molar value.

What was measured:
Assay type in all cases: functional, cell-based
A549 = assay: Cytotoxicity against human A549 cells after 72 hrs by XTT assay; settings: A549, 72 h
Summary of the method: (§1)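 Cells grown in DMEM (A549, HT-29, HeLa) or RPMI1640 (HL-60), both with 10% heat-inactivated fetal bovine serum, were exposed to compound across a concentration range for 72 h at 37 °C in humidified air/CO₂ (19/1), then read by XTT. Measurements were in triplicate. IC50 is the concentration giving 50% proliferation inhibition versus untreated controls, reported as mean ± S.D. of three independent determinations.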

HT-29 = assay: Cytotoxicity against human HT-29 cells after 72 hrs by XTT assay; settings: HT-29, 72 h
Summary of the method: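 Cells grown in DMEM (A549, HT-29, HeLa) or RPMI1640 (HL-60), both with 10% heat-inactivated fetal bovine serum, were exposed to compound across a concentration range for 72 h at 37 °C in humidified air/CO₂ (19/1), then read by XTT. Measurements were in triplicate.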

HeLa = assay: Cytotoxicity against human HeLa cells after 72 hrs by XTT assay; summary of the method: as §1
HL-60 = assay: Cytotoxicity against human HL60 cells after 72 hrs by XTT assay; settings: HL-60, 72 h; summary of the method: as §1

Row | Compound | pIC50 (A549) | pIC50 (HT-29) | pIC50 (HeLa) | pIC50 (HL-60)
1 | CC(=O)c1ccc(C)cc1O | < 4.00 | < 4.00 | < 4.00 | < 4.00
2 | CCCCCCCCCCCCCCCCCCOc1cc(O)c(C(C)=O)c(O)c1 | < 4.00 | < 4.00 | < 4.00 | < 4.00
3 | COc1cccc2c1C(=O)c1c(O)c3c(c(O)c1C2=O)C[C@@](O)(C(=O)CO)C[C@@H]3O[C@H]1C[C@H](N)[C@H](O)[C@H](C)O1 [DOXORUBICIN] | 6.59 |  | 6.54 | 
4 | CCCCCCCC/C=C\CCCCCCCCc1c(O)cc(O)c(C(C)=O)c1O | < 4.00 | < 4.00 | < 4.00 | < 4.00
5 | C=C1CC[C@H]2C(C)(C)CCC[C@]2(C)[C@H]1CC/C(C)=C/Cc1c(O)cc2oc(-c3ccc(O)cc3)c(O)c(=O)c2c1O [DENTICULAFLAVONOL] | < 4.00 | < 4.00 | < 4.00 | 
6 | CC(=O)c1c(O)cc(O)c(C/C=C(\C)CCC=C(C)C)c1O | 4.70 | 4.72 | 4.68 | 4.72
7 | CC(=O)c1c(O)cc(OCC=C(C)C)cc1O | < 4.00 | 4.51 | 4.52 | 4.49
8 | C=C1CC[C@H]2C(C)(C)CCC[C@]2(C)[C@H]1CC/C(C)=C/Cc1c(O)cc(O)c2c(=O)c(O)c(-c3ccc(OC)cc3)oc12 | < 4.00 | < 4.00 | < 4.00 | 
9 | C=C1CC[C@H]2C(C)(C)CCC[C@]2(C)[C@H]1CC/C(C)=C/Cc1c(O)cc(O)c2c(=O)c(O)c(-c3ccc(O)cc3)oc12 | 4.49 | 4.54 | 4.52 | 
10 | C=C1CC[C@H]2C(C)(C)CCC[C@]2(C)[C@H]1CC/C(C)=C/COc1cc(O)c2c(=O)c(OC/C=C(\C)CC[C@H]3C(=C)CC[C@H]4C(C)(C)CCC[C@]34C)c(-c3ccc(OC)cc3)oc2c1 | < 4.00 | < 4.00 | < 4.00 | 
11 | O=c1c(O)c(-c2ccc(O)cc2)oc2cc(O)cc(O)c12 [KAEMPFEROL] | < 4.00 | < 4.00 | < 4.00 | 
12 | CC(=O)c1c(O)cc(OC/C=C(\C)CC/C=C(\C)CCC=C(C)C)cc1O | 4.49 | 4.51 | 4.54 | 4.49
13 | CCCCCCCC/C=C\CCCCCCCCOc1cc(O)c(C(C)=O)c(O)c1 | 4.51 | 4.51 | 4.51 | 4.49
14 | COc1ccc(-c2oc3cc(O)cc(O)c3c(=O)c2O)cc1 [KAEMPFERIDE] | 4.66 | 4.49 | 4.64 | 
15 | COc1cc(O)c(C(C)=O)c(OC)c1 [XANTHOXYLIN] | < 4.00 | < 4.00 | < 4.00 | < 4.00
16 | CC(=O)c1c(OC/C=C(\C)CC/C=C(\C)CCC=C(C)C)cc(O)c(C/C=C(\C)CC/C=C(\C)CCC=C(C)C)c1O | < 4.00 | < 4.00 | < 4.00 | 4.49
17 | O=c1cc(-c2ccccc2)oc2cc(O)cc(O)c12 [CHRYSIN] | < 4.00 | < 4.00 | 4.54 | 
18 | CC(C)=CCC/C(C)=C/Cc1c(O)cc(O)c2c(=O)c(O)c(-c3ccc(O)cc3)oc12 | 4.59 | 4.52 | 4.52 | 
19 | CC(C)=CCC/C(C)=C/Cc1c(O)cc2oc(-c3ccc(O)cc3)c(O)c(=O)c2c1O [MACARANGIN] | < 4.00 | < 4.00 | < 4.00 | 
20 | CCCCCCCC/C=C\CCCCCCCCOc1cc(O)c(C(C)=O)c(OCCCCCCCC/C=C\CCCCCCCC)c1 | < 4.00 | < 4.00 | < 4.00 | < 4.00
21 | C=C1CC[C@H]2C(C)(C)CCC[C@]2(C)[C@H]1CC/C(C)=C/COc1cc(O)c2c(=O)c(OC/C=C(\C)CC[C@H]3C(=C)CC[C@H]4C(C)(C)CCC[C@]34C)c(-c3ccc(O)cc3)oc2c1 | < 4.00 | < 4.00 | < 4.00 | 
22 | CCCCCCCCCCCCCCCCCCc1c(O)cc(O)c(C(C)=O)c1O | 4.49 | 4.59 | 4.55 | 4.51
23 | CC(=O)c1c(O)c2c(c3c1OC(C)(C)CC3)OC(C)(C)CC2 | < 4.00 | 4.49 | < 4.00 | 4.51

Row | Compound | pIC50 (A549) | pIC50 (HT-29) | pIC50 (HeLa) | pIC50 (HL-60)
24 | CC(=O)c1c(O)cc2c(c1O)CCC(C)(C)O2 | < 4.00 | < 4.00 | < 4.00 | < 4.00
25 | CCCCCCCC/C=C\CCCCCCCCOc1cc(O)cc(O)c1C(C)=O | < 4.00 | < 4.00 | 4.51 | 4.49
26 | CC(=O)c1c(O)cc(O)cc1OC/C=C(\C)CC/C=C(\C)CCC=C(C)C | 4.49 | 4.54 | 4.51 | 4.51
27 | CC(=O)c1c(O)cc(O)cc1O [2,4,6-TRIHYDROXYACETOPHENONE] | < 4.00 | < 4.00 | < 4.00 | < 4.00
28 | CC(C)=CCC/C(C)=C/Cc1c(O)cc2oc(-c3ccccc3)cc(=O)c2c1O | 4.49 | 4.48 | 4.49 | 
29 | COc1ccc(-c2oc3cc(O)cc(O)c3c(=O)c2OC)cc1 [ERMANIN] | 4.51 | 4.49 | 4.51 | 
30 | C=C1CC[C@H]2C(C)(C)CCC[C@]2(C)[C@H]1CC/C(C)=C/COc1c(-c2ccc(OC)cc2)oc2cc(O)cc(O)c2c1=O | 4.52 | 4.49 | 4.52 | 
31 | CC(C)=CCC/C(C)=C/COc1cc2oc(-c3ccccc3)cc(=O)c2c(O)c1C/C=C(\C)CCC=C(C)C | 4.49 | 4.49 | 4.52 | 
32 | CC(=O)c1c(O)cc(O)c(C/C=C(\C)CC/C=C(\C)CCC=C(C)C)c1O | 4.66 | 4.74 | 4.89 | 4.85
33 | CC(C)=CCC/C(C)=C/COc1cc(O)c2c(=O)c(OC/C=C(\C)CCC=C(C)C)c(-c3ccc(O)cc3)oc2c1 | < 4.00 | 4.51 | < 4.00 | 
34 | CC(=O)c1c(O)cc(O)c2c1OC(C)(C)CC2 | < 4.00 | < 4.00 | < 4.00 | < 4.00
35 | CC(=O)c1c(O)cc(O)c(CC=C(C)C)c1O | 4.54 | 4.52 | 4.55 | 4.49
36 | CC(C)=CCC/C(C)=C/COc1c(-c2ccc(O)cc2)oc2cc(O)cc(O)c2c1=O | 4.57 | 4.60 | 4.64 | 
37 | CC(=O)c1c(O)cc(O)cc1OCC=C(C)C | < 4.00 | < 4.00 | < 4.00 | < 4.00
38 | C=C1CC[C@H]2C(C)(C)CCC[C@]2(C)[C@H]1CC/C(C)=C/COc1c(-c2ccc(O)cc2)oc2cc(O)cc(O)c2c1=O | 4.59 | 4.52 | 4.57 | 
39 | CC(=O)c1c(O)c(C/C=C(\C)CCC=C(C)C)c(O)c(C/C=C(\C)CCC=C(C)C)c1O | 4.49 | 4.70 | 4.51 | 4.72
40 | C=C1CC[C@H]2C(C)(C)CCC[C@]2(C)[C@H]1CC/C(C)=C/COc1cc(O)c2c(=O)c(O)c(-c3ccc(OC)cc3)oc2c1 | < 4.00 | < 4.00 | < 4.00 | 
41 | CC(C)=CCC/C(C)=C/COc1c(C/C=C(\C)CCC=C(C)C)c(O)c2c(=O)cc(-c3ccccc3)oc2c1C/C=C(\C)CCC=C(C)C | 4.54 | 4.49 | 4.52 | 
42 | CC(=O)c1c(O)cc2c(c1O)CCC(C)(CC/C=C(\C)CCC=C(C)C)O2 (stereo unspecified) | < 4.00 | < 4.00 | 4.52 | 4.51
43 | CCCCCCCCCCCCCCCCCCOc1cc(O)cc(O)c1C(C)=O | < 4.00 | < 4.00 | < 4.00 | < 4.00
44 | C=C1CC[C@H]2C(C)(C)CCC[C@]2(C)[C@H]1CC/C(C)=C/COc1cc(O)c2c(=O)c(O)c(-c3ccc(O)cc3)oc2c1 | < 4.00 | < 4.00 | < 4.00 | 
45 | CC(=O)c1c(O)c(CC=C(C)C)c(O)c(CC=C(C)C)c1O | < 4.00 | < 4.00 | < 4.00 | < 4.00
46 | COc1ccc(-c2oc3cc(OC)cc(O)c3c(=O)c2OC)cc1 | 4.52 | 4.59 | 4.55 | 
